Measurements as given in ChEMBL document CHEMBL4513216, “Probing the Open Global Health Chemical Diversity Library for Multistage-Active Starting Points for Next-Generation Antimalarials” (ACS Infect Dis, 2020).

Test: Toxicity liver stage against HepG2, at 10uM
Type: cell-based
Parameters: test concentration 10 uM, cell line HepG2-A16-CD81EGFP
Settings: human, HepG2-A16-CD81EGFP cells; read-out: INHIBITION
How it was run: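 Uninfected HepG2-A16-CD81EGFP cells, 3 × 10^3 per well, 1536-well, plated on prespotted compound at 10 μM final, parasite-free screening media added to match infected plates; puromycin 10 μM positive, DMSO 0.5% negative; run in parallel with 48 h PbLuc assay at 37 °C, 5% CO2; viability by CellTiter-Glo luminescence, normalized to controls.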

| Compound | cytotoxicity at 10 µM [%] |
| --- | --- |
| CC(C)c1nc(CN2CCN(C(=O)CN3CCOCC3)CC2)no1 | -7.8 |
| CC(=O)N1CCC(NC2(Cc3cc(C(C)(C)O)on3)COC2)CC1 | -1.09 |
| COCCn1c(-c2cccc(OC)c2)cnc1NC(=O)NC1CCCC1 | 12.3 |
| Cc1nn(C)cc1CN1CCCCCC1c1ccc(Cl)cc1 (configuration not stated) | 4.93 |
| CCC(C)CNC(=O)[C@@H]1CCCN1c1nccc(Nc2ccccc2)n1 (some centres not stated) | 3.57 |
| COc1cccc2sc(OC3CN(C(=O)C4=COCCO4)C3)nc12 | 4.91 |
| Cn1nc(CNC(=O)C2CCCCC2)cc1C1CC1 | -4.56 |
| CC(C)CCN1C2(CCN(c3ncccn3)C2)c2ccccc2S1(=O)=O (configuration not stated) | 1.35 |
| CC(C)N(C)C(=O)C1=NOC2(CCN(C(=O)c3cccn3C)C2)C1 (configuration not stated) | -122 |
| Cc1ccc(C)c(-c2[nH]c3ccccc3c2C(=O)O)c1 | 1.55 |
| O=C(NCCN1CCNCC1)c1nc2ccccc2c(=O)[nH]1 | 8.19 |
| O=C(c1nc(COc2ccc3c(c2)OCO3)no1)N1CCCC1 | 10.3 |
| Cc1nocc1C(=O)N1CCc2c(CN(C)C(C)C)n[nH]c2C1 | -12.3 |
| Cc1ccc(CC(=O)N2Cc3nccn3CC(Cn3cccn3)C2)cc1 (configuration not stated) | -10.5 |
| Cc1cc(NCCCOC(C)C)c2nncn2n1 | 6.17 |
| COc1cccc(CNCc2ccc(F)c(Cl)c2)c1O | -13.7 |
| Cc1cccc(C2(CNC(=O)c3ccnc(N(C)C)c3)CCOCC2)c1 | 2.85 |
| Cc1nn(C)cc1S(=O)(=O)NCC(c1ccccc1Cl)N1CCCC1 (configuration not stated) | -1.29 |
| O=C(c1cncnc1)N1CCCC(c2nccs2)C1 (configuration not stated) | 6.55 |
| O=C(c1cc[nH]n1)N1CCCC1c1ccccn1 (configuration not stated) | -22.5 |
| O=S(=O)(c1ccc(F)cc1)N1CCCC(c2nccs2)C1 (configuration not stated) | -6.74 |

| Compound | cytotoxicity at 10 µM [%] |
| --- | --- |
| CN1CCc2nc(C3CCCCN3Cc3ccccc3Cl)ncc2C1 (configuration not stated) | -27.7 |
| Cc1cccc(-c2cccc(CC3(C(=O)O)CCOCC3)c2)c1 | -25.7 |
| CN1CCC(c2cncc(N(C)C)n2)CC1 | -11.5 |
| O=C1NCCCCC1Sc1ccccc1F (configuration not stated) | 9.43 |
| CC(=O)N1CCCC1C(=O)N1CCC(=Cc2cccc(F)c2)CC1 (configuration not stated) | 3.5 |
| COc1cc(OC)cc(N2CCC(NCc3cc[nH]n3)C2)c1 (configuration not stated) | 2.55 |
| O=C(O)c1cnc2c(cnn2C2CCCC2)c1 | -8.23 |
| CCCNC(=O)Cc1c(C)nc2c(c1C)c(=O)[nH]n2C | 11.4 |
| COc1ccc(F)cc1CSCC(=O)N(C)CCC#N | -2.32 |
| CCOCCNC(=O)c1ccn(S(=O)(=O)c2ccc(C)cc2)c1 | -3.18 |
| CN(C)C(=O)c1ccccc1NC(=O)N(C)Cc1ccccc1O | -1.03 |
| CCCN(CC1CC1)C(=O)CN1CCCC1c1cnn(C)c1 (configuration not stated) | 2.45 |
| NC(=O)Nc1cccc(C(=O)N(Cc2ccc(F)cc2)C2CC2)c1 | -10.1 |
| Cc1ccc(C2CSCCN2C(=O)c2ccoc2C)o1 (configuration not stated) | 13.8 |
| O=S(=O)(NC1CC1)c1cccc(Br)c1 | -3.52 |
| CCC1CN(Cc2ccccc2)CCN1Cc1nnc(C2CCC2)o1 (configuration not stated) | -11.2 |
| CN(C)C(C)(C)CNC(=O)C(C)(C)c1ccccc1F | -11.2 |
| Cc1cccc(C(=O)N2C[C@@H]3OCCN(CCN4CCCC4)[C@@H]3C2)n1 | -65 |
| CC1=N[C@@]2(CC[C@@H]3CN(C(=O)NCCc4ccccc4)C[C@@H]32)C(=O)N1 | -75.4 |
| CS(=O)(=O)NC[C@]12COC[C@H]1CN(C(=O)C1CCCCC1)C2 | 3.34 |
| O=C(NCC1CC1)C1=NOC2(CCN(S(=O)(=O)c3cccs3)C2)C1 (configuration not stated) | 0.693 |

| Compound | cytotoxicity at 10 µM [%] |
| --- | --- |
| Cc1cc(C)cc(C(C(=O)O)N(C)CCCN2CCOCC2)c1 (configuration not stated) | 6.03 |
| CSc1cccc(NC(=O)N2CCCC(CNC(=O)c3ccco3)C2)c1 (configuration not stated) | -2.4 |
| CSCC(=O)N1CCc2[nH]nc(-c3ccc4c(c3)OCO4)c2C1 | -139 |
| Cc1ccc(-c2ccnc(N[C@H]3COC[C@@H]3N3CCCCC3)n2)c(C)n1 | 3.46 |
| C[C@@H]1CN(C(=O)CCc2nncn2C)C[C@@]1(O)C1CCC1 | -4.97 |
| CN(C)CCN(C)C[C@@H]1CN(Cc2cccc(O)c2)C[C@@H]1CO | 0.972 |
| COCCn1ccnc1C1CCN(C(=O)C(O)c2ccc(F)cc2)CC1 (configuration not stated) | 1.73 |
| O=C(c1ccc(S(=O)(=O)N2CCNCC2)cc1)N1CCCC(O)C1 (configuration not stated) | 8.48 |
| O=C1OC2(CCNCC2)CN1CC(=O)N1CCC1c1cccs1 (configuration not stated) | 4.35 |
| COCCN(C/C=C/c1ccccc1)Cc1ncc[nH]1 | 7.8 |
| Cc1ccc2nc(-c3cnc(N)nc3)cc(C(=O)N(C)C)c2c1 | 14 |
| O=C(NCc1nnc2n1CCC2)c1cn(-c2ccccc2)nn1 | -2.4 |
| CC(C)[C@@H]1CN(Cc2cnc(C3CCCCC3)nc2)C[C@H]1C(=O)O | -6.46 |
| CN1CCN(CCCNS(=O)(=O)Cc2ccccc2F)CC1 | -11.1 |
| COC[C@@]12CC[C@@H](N3CCOCC3)C[C@H]1CCN(c1ncccc1Cl)C2 | -13.2 |
| CC(C)(C)c1ccn(C2(C(=O)O)CCN(c3nccc(N)n3)CC2)n1 | -6.69 |
| Cn1cc(C(=O)Nc2cc(F)ccc2OCC2CCCO2)ccc1=O (configuration not stated) | -7.09 |
| COC(=O)c1cc(C(=O)N2CCCCC2C)n(-c2ccccc2)n1 (configuration not stated) | -13.7 |
| CCOc1ccc(NC(=O)NCc2cccnc2OCC)cc1 | -8.67 |
| O=C(c1ccc2cc[nH]c2c1)N1CCCN(Cc2cscn2)CC1 | -31.7 |
| Cc1noc(C)c1C(=O)NCC(C)N1CCc2ccccc21 (configuration not stated) | -17.2 |

| Compound | cytotoxicity at 10 µM [%] |
| --- | --- |
| CCn1cc(C(=O)N2CCCC(c3noc(C)n3)C2)cn1 (configuration not stated) | 2.17 |
| CCn1cc(CN2CCCN(C(=O)c3ccccc3OC)CC2)cn1 | -11.4 |
| Cn1cnnc1C1CCCN(C(=O)c2ccccn2)C1 (configuration not stated) | -8.31 |
| CCn1cc(CN2CCCN(C(=O)c3cccn3C)CC2)cn1 | -5.85 |
| c1cnn(CC2CCCN2Cc2nc(-c3ccoc3)no2)c1 (configuration not stated) | -7.07 |
| COC(=O)C(c1cc(F)ccc1F)N(C)C(=O)c1csnn1 (configuration not stated) | 0.144 |
| CC(NC(=O)NCc1ccc(Cl)cc1)c1ccccn1 (configuration not stated) | 3.42 |
| Cc1nc(C2CCCN(C(=O)c3ccc(N4CCCC4)nc3)C2)no1 (configuration not stated) | -3.06 |
| CC(C)(CO)NCc1ccc(OCc2ccc3c(c2)OCCO3)cc1 | 4.12 |
| CCC(=O)N1CCC2(CC1)C(=O)N(C)CCN2Cc1csc(C)n1 | 5.59 |
| Cn1cc(CN2CCC3(CC2)CC(Nc2nccs2)CO3)cn1 (configuration not stated) | -79.6 |
| O=C(C1CCOCC1)N1C[C@H]2CCC[C@@]2(COc2ccccn2)C1 | -0.587 |
| CN(C)C(=O)COCc1nn(C)c2c1CCN(Cc1ccco1)C2 | -131 |
| Cc1nn(C)c(Cl)c1CNCc1cccnc1N1CCN(C)CC1 | -9 |
| CO[C@@H]1CCN(S(=O)(=O)c2cccs2)[C@H]1Cc1cccnc1 | -80.3 |
| Cc1ccc(Cc2cnc(C3CCNCC3)cn2)cc1 | -31.2 |
| O=C(NCCn1nc(C2CCNC2)c2cccnc21)C1CCC1 (configuration not stated) | -7.87 |
| CC(C)COC[C@@H]1CC[C@H]2[C@H](CCN2C(=O)c2ccncc2F)O1 | -0.58 |
| CNC(=O)[C@H]1C[C@H]2CN(C(=O)Nc3ccc(F)cc3)C[C@@H]1O2 | 3.28 |
